Laboratory results published in ChEMBL document CHEMBL3627681, “Synthesis and biological evaluation of 1,3-diaryl pyrazole derivatives as potential antibacterial and anti-inflammatory agents” (2015).
Values after ≈ are worked out from the molar mass of the structure shown.

Tests used:
Mus musculus = test: Antiinflammatory activity in mouse assessed as inhibition of xylene-induced ear edema at 50 mg/kg, ip administered 30 mins before xylene challenge relative to control; type: functional
Procedure, shortened: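 Mice received compound freshly dissolved in DMSO, 50 mg/kg ip at 0.05 mL/20 g body weight; vehicle controls got DMSO alone. After 30 min, 20 µL xylene was applied to the right ear. After a further 30 min, 7 mm plugs were cut from treated and untreated ears and edema taken as their weight difference. Result is % edema reduction versus vehicle controls.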

Escherichia coli [1] = test: Antibacterial activity against Escherichia coli KCTC 1924 after 24 hrs by two-fold serial dilution method; type: functional; details: KCTC 1924, 24 h
Procedure, shortened: (§1)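 Broth microdilution in Mueller-Hinton broth over final concentrations of 64–0.5. Bacteria were grown to mid-log phase and diluted 1000-fold, then inoculated at 10⁵ CFU/mL. Compounds were dissolved in DMSO, with final DMSO at most 0.05%. Plates were incubated 24 h at 37 °C and growth read as absorbance at 650 nm. MIC is the concentration giving complete growth inhibition. Three independent runs.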

Staphylococcus aureus [2] = test: Antibacterial activity against Staphylococcus aureus RN4220 after 24 hrs by two-fold serial dilution method; type: functional; details: RN4220, 24 h
Procedure, shortened: (§2)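 Broth microdilution in Mueller-Hinton broth. Bacteria grown to mid-log phase, diluted 1000-fold, and inoculated at 10⁵ CFU/mL. Test compounds in DMSO, final DMSO not above 0.05%, final concentrations 64-0.5 µg/mL. Incubation 24 h at 37 °C, growth read as absorbance at 650 nm. MIC taken as the lowest concentration giving complete growth inhibition. Run three times.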

Staphylococcus aureus [3] = test: Antibacterial activity against quinolone-resistant Staphylococcus aureus CCARM 3519 after 24 hrs by two-fold serial dilution method; type: functional; details: CCARM 3519, 24 h; procedure, shortened: as §2
Escherichia coli [4] = test: Ratio of moxifloxacin MIC to compound MIC for Escherichia coli CCARM 1356 after 24 hrs by two-fold serial dilution method; type: functional
Pseudomonas aeruginosa [5] = test: Antibacterial activity against Pseudomonas aeruginosa 2004 after 24 hrs by two-fold serial dilution method; type: functional; details: Pseudomonas aeruginosa, 2004, 24 h; procedure, shortened: as §1
Staphylococcus aureus [6] = test: Antibacterial activity against quinolone-resistant Staphylococcus aureus CCARM 3505 after 24 hrs by two-fold serial dilution method; type: functional; details: CCARM 3505, 24 h; procedure, shortened: as §2
Escherichia coli [7] = test: Antibacterial activity against Escherichia coli CCARM 1356 after 24 hrs by two-fold serial dilution method; type: functional; details: CCARM 1356, 24 h; procedure, shortened: as §1
Staphylococcus aureus [8] = test: Antibacterial activity against methicillin-resistant Staphylococcus aureus CCARM 3167 after 24 hrs by two-fold serial dilution method; type: functional; details: CCARM 3167, 24 h; procedure, shortened: as §2
Staphylococcus aureus [9] = test: Antibacterial activity against Staphylococcus aureus 503 after 24 hrs by two-fold serial dilution method; type: functional; details: Staphylococcus aureus, 503, 24 h; procedure, shortened: as §2
Staphylococcus aureus [10] = test: Antibacterial activity against Staphylococcus aureus 209 after 24 hrs by two-fold serial dilution method; type: functional; details: Staphylococcus aureus, 209, 24 h; procedure, shortened: as §2
Salmonella typhimurium = test: Antibacterial activity against Salmonella typhimurium 2421 after 24 hrs by two-fold serial dilution method; type: functional, Salmonella enterica subsp. enterica serovar Typhimurium; details: Salmonella enterica, 2421, 24 h; procedure, shortened: as §1
Pseudomonas aeruginosa [11] = test: Antibacterial activity against Pseudomonas aeruginosa 2742 after 24 hrs by two-fold serial dilution method; type: functional; details: Pseudomonas aeruginosa, 2742, 24 h; procedure, shortened: as §1
Candida albicans = test: Antifungal activity against Candida albicans 7535 by two-fold serial dilution method; type: functional
Streptococcus mutans = test: Antibacterial activity against Streptococcus mutans 3065 after 24 hrs by two-fold serial dilution method; type: functional; details: Streptococcus mutans, 3065, 24 h; procedure, shortened: as §1
Staphylococcus aureus [12] = test: Antibacterial activity against methicillin-resistant Staphylococcus aureus CCARM 3506 after 24 hrs by two-fold serial dilution method; type: functional; details: CCARM 3506, 24 h; procedure, shortened: as §2
Staphylococcus aureus [13] = test: Ratio of gatifloxacin MIC to compound MIC for quinolone-resistant Staphylococcus aureus CCARM 3505 after 24 hrs by two-fold serial dilution method; type: functional
Staphylococcus aureus [14] = test: Ratio of gatifloxacin MIC to compound MIC for quinolone-resistant Staphylococcus aureus CCARM 3519 after 24 hrs by two-fold serial dilution method; type: functional
Staphylococcus aureus [15] = test: Ratio of moxifloxacin MIC to compound MIC for quinolone-resistant Staphylococcus aureus CCARM 3505 after 24 hrs by two-fold serial dilution method; type: functional
Staphylococcus aureus [16] = test: Ratio of moxifloxacin MIC to compound MIC for quinolone-resistant Staphylococcus aureus CCARM 3519 after 24 hrs by two-fold serial dilution method; type: functional
Staphylococcus aureus [17] = test: Ratio of oxacillin MIC to compound MIC for methicillin-resistant Staphylococcus aureus CCARM 3506 after 24 hrs by two-fold serial dilution method; type: functional
Staphylococcus aureus [18] = test: Ratio of norfloxacin MIC to compound MIC for methicillin-resistant Staphylococcus aureus CCARM 3506 after 24 hrs by two-fold serial dilution method; type: functional
Escherichia coli [19] = test: Ratio of gatifloxacin MIC to compound MIC for Escherichia coli CCARM 1356 after 24 hrs by two-fold serial dilution method; type: functional

COc1cccc(-c2nn(-c3ccc([N+](=O)[O-])cc3[N+](=O)[O-])cc2/C=N/NC(=N)N)c1
inhibition in vivo at 50 mg/kg (Mus musculus): 67.3%
MIC (Escherichia coli [1]): 4 µg/mL (≈ 9.43 µM)
MIC (Staphylococcus aureus [2]): 4 µg/mL (≈ 9.43 µM)
MIC (Staphylococcus aureus [3]): 4 µg/mL (≈ 9.43 µM)
Ratio (Escherichia coli [4]): 16
MIC (Pseudomonas aeruginosa [5]): > 64 µg/mL
MIC (Staphylococcus aureus [6]): 4 µg/mL (≈ 9.43 µM)
MIC (Escherichia coli [7]): 8 µg/mL (≈ 18.9 µM)
MIC (Staphylococcus aureus [8]): 4 µg/mL (≈ 9.43 µM)
MIC (Staphylococcus aureus [9]): 4 µg/mL (≈ 9.43 µM)
MIC (Staphylococcus aureus [10]): 4 µg/mL (≈ 9.43 µM)
MIC (Salmonella typhimurium): 8 µg/mL (≈ 18.9 µM)
MIC (Pseudomonas aeruginosa [11]): > 64 µg/mL
MIC (Candida albicans): 2 µg/mL (≈ 4.71 µM)
MIC (Streptococcus mutans): 8 µg/mL (≈ 18.9 µM)
MIC (Staphylococcus aureus [12]): 2 µg/mL (≈ 4.71 µM)

Cc1ccc(-c2nn(-c3ccccc3)cc2/C=N/NC(=N)N)cc1
inhibition in vivo at 50 mg/kg (Mus musculus): 86.5%
MIC (Escherichia coli [1]): 2 µg/mL (≈ 6.28 µM)
MIC (Staphylococcus aureus [2]): 2 µg/mL (≈ 6.28 µM)
MIC (Staphylococcus aureus [3]): 4 µg/mL (≈ 12.6 µM)
Ratio (Escherichia coli [4]): 16
MIC (Pseudomonas aeruginosa [5]): 16 µg/mL (≈ 50.3 µM)
MIC (Staphylococcus aureus [6]): 4 µg/mL (≈ 12.6 µM)
MIC (Escherichia coli [7]): 8 µg/mL (≈ 25.1 µM)
MIC (Staphylococcus aureus [8]): 2 µg/mL (≈ 6.28 µM)
MIC (Staphylococcus aureus [9]): 4 µg/mL (≈ 12.6 µM)
MIC (Staphylococcus aureus [10]): 4 µg/mL (≈ 12.6 µM)
MIC (Salmonella typhimurium): 8 µg/mL (≈ 25.1 µM)
MIC (Pseudomonas aeruginosa [11]): 32 µg/mL (≈ 101 µM)
MIC (Candida albicans): 2 µg/mL (≈ 6.28 µM)
MIC (Streptococcus mutans): 8 µg/mL (≈ 25.1 µM)
MIC (Staphylococcus aureus [12]): 2 µg/mL (≈ 6.28 µM)

N=C(N)N/N=C/c1cn(-c2ccc([N+](=O)[O-])cc2[N+](=O)[O-])nc1-c1ccc(Cl)cc1Cl
inhibition in vivo at 50 mg/kg (Mus musculus): 61.9%
MIC (Escherichia coli [1]): 2 µg/mL (≈ 4.32 µM)
MIC (Staphylococcus aureus [2]): 2 µg/mL (≈ 4.32 µM)
MIC (Staphylococcus aureus [3]): 2 µg/mL (≈ 4.32 µM)
Ratio (Escherichia coli [4]): 16
MIC (Pseudomonas aeruginosa [5]): > 64 µg/mL
Ratio (Staphylococcus aureus [13]): 4
MIC (Staphylococcus aureus [6]): 2 µg/mL (≈ 4.32 µM)
MIC (Escherichia coli [7]): 8 µg/mL (≈ 17.3 µM)
Ratio (Staphylococcus aureus [14]): 2
MIC (Staphylococcus aureus [8]): 2 µg/mL (≈ 4.32 µM)
MIC (Staphylococcus aureus [9]): 2 µg/mL (≈ 4.32 µM)
MIC (Staphylococcus aureus [10]): 2 µg/mL (≈ 4.32 µM)
MIC (Salmonella typhimurium): 8 µg/mL (≈ 17.3 µM)
MIC (Pseudomonas aeruginosa [11]): > 64 µg/mL
MIC (Candida albicans): 2 µg/mL (≈ 4.32 µM)
Ratio (Staphylococcus aureus [15]): 2
MIC (Streptococcus mutans): 4 µg/mL (≈ 8.63 µM)
MIC (Staphylococcus aureus [12]): 2 µg/mL (≈ 4.32 µM)

N=C(N)N/N=C/c1cn(-c2ccc([N+](=O)[O-])cc2[N+](=O)[O-])nc1-c1cccc(Br)c1
inhibition in vivo at 50 mg/kg (Mus musculus): 81.7%
MIC (Escherichia coli [1]): 2 µg/mL (≈ 4.23 µM)
MIC (Staphylococcus aureus [2]): 1 µg/mL (≈ 2.11 µM)
Ratio (Staphylococcus aureus [16]): 2
MIC (Staphylococcus aureus [3]): 2 µg/mL (≈ 4.23 µM)
Ratio (Staphylococcus aureus [17]): 64
MIC (Pseudomonas aeruginosa [5]): > 64 µg/mL
Ratio (Staphylococcus aureus [18]): 4
Ratio (Escherichia coli [19]): 4
Ratio (Staphylococcus aureus [13]): 4
MIC (Staphylococcus aureus [6]): 2 µg/mL (≈ 4.23 µM)
MIC (Escherichia coli [7]): 4 µg/mL (≈ 8.45 µM)
Ratio (Staphylococcus aureus [14]): 2
MIC (Staphylococcus aureus [8]): 1 µg/mL (≈ 2.11 µM)
MIC (Staphylococcus aureus [9]): 2 µg/mL (≈ 4.23 µM)
MIC (Staphylococcus aureus [10]): 2 µg/mL (≈ 4.23 µM)
MIC (Salmonella typhimurium): 4 µg/mL (≈ 8.45 µM)
MIC (Pseudomonas aeruginosa [11]): > 64 µg/mL
MIC (Candida albicans): 1 µg/mL (≈ 2.11 µM)
Ratio (Staphylococcus aureus [15]): 2
MIC (Streptococcus mutans): 4 µg/mL (≈ 8.45 µM)
MIC (Staphylococcus aureus [12]): 1 µg/mL (≈ 2.11 µM)

Cc1ccc(-c2nn(-c3ccc([N+](=O)[O-])cc3[N+](=O)[O-])cc2/C=N/NC(=N)N)c(C)c1
inhibition in vivo at 50 mg/kg (Mus musculus): 79.6%
MIC (Escherichia coli [1]): 2 µg/mL (≈ 4.73 µM)
MIC (Staphylococcus aureus [2]): 2 µg/mL (≈ 4.73 µM)
MIC (Staphylococcus aureus [3]): 4 µg/mL (≈ 9.47 µM)
Ratio (Escherichia coli [4]): 16
MIC (Pseudomonas aeruginosa [5]): > 64 µg/mL
MIC (Staphylococcus aureus [6]): 2 µg/mL (≈ 4.73 µM)
MIC (Escherichia coli [7]): 8 µg/mL (≈ 18.9 µM)
MIC (Staphylococcus aureus [8]): 2 µg/mL (≈ 4.73 µM)
MIC (Staphylococcus aureus [9]): 4 µg/mL (≈ 9.47 µM)
MIC (Staphylococcus aureus [10]): 4 µg/mL (≈ 9.47 µM)
MIC (Salmonella typhimurium): 8 µg/mL (≈ 18.9 µM)
MIC (Pseudomonas aeruginosa [11]): > 64 µg/mL
MIC (Candida albicans): 2 µg/mL (≈ 4.73 µM)
MIC (Streptococcus mutans): 4 µg/mL (≈ 9.47 µM)
MIC (Staphylococcus aureus [12]): 2 µg/mL (≈ 4.73 µM)

N=C(N)N/N=C/c1cn(-c2ccc([N+](=O)[O-])cc2[N+](=O)[O-])nc1-c1ccc(Br)cc1
inhibition in vivo at 50 mg/kg (Mus musculus): 69.6%
MIC (Escherichia coli [1]): 2 µg/mL (≈ 4.23 µM)
MIC (Staphylococcus aureus [2]): 2 µg/mL (≈ 4.23 µM)
Ratio (Staphylococcus aureus [16]): 2
MIC (Staphylococcus aureus [3]): 2 µg/mL (≈ 4.23 µM)
Ratio (Staphylococcus aureus [17]): 64
MIC (Pseudomonas aeruginosa [5]): > 64 µg/mL
Ratio (Escherichia coli [19]): 4
Ratio (Staphylococcus aureus [13]): 4
MIC (Staphylococcus aureus [6]): 2 µg/mL (≈ 4.23 µM)
MIC (Escherichia coli [7]): 4 µg/mL (≈ 8.45 µM)
MIC (Staphylococcus aureus [8]): 2 µg/mL (≈ 4.23 µM)
MIC (Staphylococcus aureus [9]): 2 µg/mL (≈ 4.23 µM)
MIC (Staphylococcus aureus [10]): 2 µg/mL (≈ 4.23 µM)
MIC (Salmonella typhimurium): 4 µg/mL (≈ 8.45 µM)
MIC (Pseudomonas aeruginosa [11]): > 64 µg/mL
MIC (Candida albicans): 1 µg/mL (≈ 2.11 µM)
MIC (Streptococcus mutans): 2 µg/mL (≈ 4.23 µM)
MIC (Staphylococcus aureus [12]): 1 µg/mL (≈ 2.11 µM)
